High-throughput results: PubChem BioAssay, several laboratories
Arrestin-AP2 inh: human beta-arrestin and AP2 interaction inhibition. hit rate 0.31% among 340,000. inhibition, % at 10 µM. FITC-arrestin peptide / GST-AP2 beads, flow cytometry; AP2 beta2 appendage carries R879A mutation;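 active = inhibition above a set limit, near 3 SD of compounds lacking own fluorescence, cut at about 54% in these data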;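 also: plate controls were DMSO wells for no effect and 5 µM unlabelled arrestin peptide for full effect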
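Measured by: flow cytometry, FL1 (488/535 nm); Material: AP2 appendage R879A on GSH beads; Evaluation: percent response; Timing: pre-incubation 12 min, peptide binding 1 h, room temperature; Also added: 50 nM FITC-arrestin peptide; Medium: PBS with 0.05% Tween 20 and 0.1% BSA.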
CAL PDZ FP-1: blocks peptide binding to the human CAL PDZ domain; Q9HD26; purified CAL PDZ, TMR-peptide fluorescence polarization, 1 h; inhibition, % at 24.9 µM; hit rate 0.92% among 300,000;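 active = mean inhibition of at least 30% with at least half of replicates also reaching 30%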;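 also: 0% = DMSO neutral control and 100% = excess unlabeled competitor peptide PRC23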
DDE Tn6 FP inh: DD(E)-Tn6 binding inhibition, primary FP screen | P02675 | Fibrin DD(E) TRITC-Tn6 fluorescence polarization displacement | inhibition, % at 8.3 µM | hit rate 0.21% among 370,000 | AID 720509;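 active = inhibition above a per-campaign cutoff: mean of compounds within control limits plus 3 SD, cut at about 15% in these data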;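 also: 0% = median of all compound wells on the plate and 100% = blocking peptide control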
Target sequence (P02675 whole entry, looked up): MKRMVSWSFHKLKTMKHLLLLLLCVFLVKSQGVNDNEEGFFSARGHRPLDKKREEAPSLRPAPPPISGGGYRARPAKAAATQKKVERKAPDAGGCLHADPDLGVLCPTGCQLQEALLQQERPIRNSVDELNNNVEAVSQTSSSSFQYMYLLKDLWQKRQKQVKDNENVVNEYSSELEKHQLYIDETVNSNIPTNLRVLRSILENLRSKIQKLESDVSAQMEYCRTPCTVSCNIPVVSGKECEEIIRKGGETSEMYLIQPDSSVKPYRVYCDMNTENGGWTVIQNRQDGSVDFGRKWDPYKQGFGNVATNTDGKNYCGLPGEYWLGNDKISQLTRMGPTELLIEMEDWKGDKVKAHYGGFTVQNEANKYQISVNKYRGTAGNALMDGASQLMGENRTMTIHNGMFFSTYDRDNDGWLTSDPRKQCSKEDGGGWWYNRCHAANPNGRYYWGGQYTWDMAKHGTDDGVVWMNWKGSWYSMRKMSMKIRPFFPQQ
CAL PDZ FP-2: human CAL PDZ-peptide interaction inhibition; purified CAL PDZ, TMR-peptide fluorescence polarization, 1 h; inhibition, % at 20 µM; Q9HD26; hit rate 0.02% among 330,000; AID 504414;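 active = highest replicate inhibition of at least 40%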;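 also: plate controls were DMSO neutral control wells for no effect and unlabeled competitor peptide control wells for full effect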
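Test system: purified CerCALP PDZ construct; Compound dosing: one concentration, 20 µM compound; Also added: TMR-labelled reporter peptide T*-PRC34 bound in PDZ groove; Read-out: inhibition from polarization loss; Controls: unlabelled peptide and DMSO controls; Signal: FP readout, S and P plane fluorescence; Incubation: 1 h at RT.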
DDE Tn7 FP inh: disrupts Tn7 cyclic peptide binding to fibrin D-Dimer-E complex; P02675; FP displacement of FITC-Tn7 peptide from fibrin DD(E); 0% = median of compound wells per plate; inhibition, % at 8.3 µM; hit rate 0.13% among 370,000; AID 720508;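 active = inhibition above the mean of compounds falling within the control limits plus 3 SD of them, cut at about 14% in these data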;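 also: 0% = plate median of compound wells and 100% = 10 µM Aha-Tn7 peptide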
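Assay system: Fibrin-DD(E) protein isolated from polymerized human fibrin clots; read-out basis: percent inhibition; medium: Tris/NaCl/CaCl2 buffer, pH 7.8; signal: FP measurement; incubation: 10 min plus 3 h, room temperature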
* = called active by the depositor; . = no result given; + = active, no number. Sampled rows, rich in hits. Any-hit rate of the full collection: about 1.4%.

SMILES	Arrestin-AP2 inh	CAL PDZ FP-1	DDE Tn6 FP inh	CAL PDZ FP-2	DDE Tn7 FP inh
Cc1ccc(SCC(=O)Nc2ccc3c(c2)C(=O)N(C)C3=O)cc1	-1	179*	-2	-2	-6
COc1ccccc1NC(=O)COC(=O)c1cnc(C)cn1	7	-3	3	-1	7
Nc1ccc(Oc2cccc(Oc3ccc(N)cc3)c2)cc1	11	39*	-3	-4	-5
COC(=O)c1cc(S(=O)(=O)Nc2cc(S(=O)(=O)N(C)C)ccc2C)oc1C	5	-7	-5	0	-3
CN(c1ccccc1)S(=O)(=O)c1cccc(C(=O)N2CCCCCC2)c1	-4	39*	0	-1	-1
CN(C)c1cccc(/C=C2\CC3(OC(=O)c4cccc(F)c4)CCCN2C3)c1 (stereo not given)	.	.	-5	.	-3
O=C1OC(c2ccccc2)(c2ccc(O)cc2)c2ccccc21 (stereo not given)	14	-4	3	4	-6
O=C(CSc1ccccc1)Nc1ccccc1N1CCOCC1	23	-2	1	.	5
C#CCNC(=O)C[C@H]1C(=O)N(CCCOC)C2=CCCCC[C@]21C(=O)OC	.	.	-2	.	-6
COC(=O)c1c(NC(=O)CS(=O)(=O)c2ccccc2)sc(C)c1C	-15	45*	6	-2	5
COc1ccc(CNC(=O)C(=O)NCC2OCCN2S(=O)(=O)c2ccc(C)cc2)cc1 (stereo not given)	-2	-7	9	0	1
CN1CCCC1CCSc1ncccc1-c1nc2ccccc2[nH]1 (stereo not given)	.	.	6	.	-5
O=C(COc1ccccc1)NCc1n[nH]c(=S)n1-c1ccccc1	8	-4	-8	-1	-4
COC(=O)[C@]12C[C@H](CC(=O)NCc3cccc(C(F)(F)F)c3)C(=O)N(CCc3ccc(OC)c(OC)c3)C1=C[C@H](C1CCCC1)O[C@@H]2C	.	.	-10	.	-4
O=C1OC(c2ccccc2)(c2ccccc2)c2ccccc21	1	4	-5	55*	2
O=C(Nc1ccc(F)cc1F)c1ccc(S(=O)(=O)N2CCCCC2)cc1	-19	34*	-1	0	4
COc1ccccc1Oc1coc2c(CN(C)C)c(O)ccc2c1=O	2	0	0	-1	6
C/C(=N\NC(=O)c1ccc2c(c1)OCO2)c1ccc2c(c1)OCO2	-9	48*	1	-1	2
N=c1sccn1CC(=O)Nc1cccc(Oc2ccccc2)c1	0	38*	1	.	-5
Cc1cc(C)nc(N2CCC(C(=O)N(C)CCc3ccccn3)CC2)n1	.	.	-1	.	-10
CC(=O)CC[C@@H]1CC[C@]2(CCCN(S(C)(=O)=O)C2)O1	.	.	3	.	-2
O=C(O)C1CC=CCC1C(=O)NC12CC3CC(CC(C3)C1)C2 (stereo not given)	-5	67*	7	0	-1
CCOC(=O)c1c(N)c(C#N)c2n1CCCCC2	9	37*	2	.	-2
Cc1ccc(S(=O)(=O)NCCc2nc3ccccc3[nH]2)cc1	-16	.	3	0	9
O=C(Nc1ccc(Cl)c(S(=O)(=O)N2CCCC2)c1)c1nn(CCO)c(=O)c2ccccc12	0	39*	-3	-3	5
SMILES	Arrestin-AP2 inh	CAL PDZ FP-1	DDE Tn6 FP inh	CAL PDZ FP-2	DDE Tn7 FP inh
O=C(/C=C/c1cccs1)Nc1nncs1	7	-4	-3	-2	13
O=C(N[C@H](Cc1ccccc1)C(=O)NCCN1CCOCC1)[C@H]1O[C@@H](n2ccc(=O)[nH]c2=O)[C@H](O)[C@@H]1O	.	.	5	.	3
Cc1cc2cc(CNC(=O)c3ccc(S(=O)(=O)N4CCCCC4)cc3)ccc2n1C	-1	.	164*	0	2
COc1ccc(C(=O)Nc2ccc(C)c(S(=O)(=O)N3CCOCC3)c2)cc1S(=O)(=O)N1CCCC1	8	-2	-6	-1	-2
O=C(CN1C(=O)NC2(CCCCCC2)C1=O)N1CCN(c2ccc(F)cc2)CC1	41	-2	2	0	8
COc1ccc(OC)c(NC(=O)O[C@@H]2CC[C@@]34CCCN3C(=O)CCC[C@H]4C2)c1	.	.	-1	.	8
Cc1cc(/C=C(\C#N)C(=O)O)c(C)n1-c1ccc(Br)cc1	-9	+	1	-2	3
O=C(COc1ccc(Cl)cc1)Nc1cc(NC(=O)COc2ccc(Cl)cc2)cc(C(=O)O)c1	-6	86*	2	.	2
Cc1ccccc1NC(=O)CCCn1nc(C)c2c(C)n(-c3ccccc3)nc2c1=O	-8	30*	3	-1	-2
O=S1(=O)CC2c3ccccc3CN2CN1CCc1ccccc1 (stereo not given)	.	.	5	.	4
O=C(Nc1cccc(C(F)(F)F)c1)c1ccc(Cn2cc(Br)cn2)o1	-7	76*	0	-1	-9
CCOc1ccc(N(CC(=O)Nc2c(C)n(C)n(-c3ccccc3)c2=O)S(=O)(=O)c2ccc(C)c(C)c2)cc1	.	.	-8	.	-2
CCCN(CCC)Cc1c(C(=O)N/N=C/C(C)=C\c2ccco2)nnn1-c1nonc1N	10	66*	-8	0	4
CC(C)CNC(=S)NNC(=O)CC(C)O (stereo not given)	20	77*	-3	0	2
Cc1cccc(NC(=O)/C=C/c2ccc([N+](=O)[O-])s2)c1	-10	1	1	0	1
O=C(COC(=O)c1ccccc1)Nc1cccc(S(=O)(=O)NC2=NCCCCC2)c1	13	-2	-3	-2	4
CN(CCO)c1ccc2c(c1)Oc1ccccc1CN(Cc1cn(Cc3ccc(F)cc3)nn1)S2(=O)=O	.	.	-10	.	6
CCOc1ccc(N2C(=O)CSC2=S)cc1	-5	.	0	0	11
Cc1ccc(-c2nc(N)n(C(=O)c3cccs3)n2)cc1	-6	83*	.	10	.
CN(Cc1ccccc1)S(=O)(=O)c1ccc(N2CCOCC2)nc1	3	73*	7	1	-1
CCOc1cc2[nH]c(=O)n(CCC(=O)NCCc3ccc(OC)c(OC)c3)c(=O)c2cc1OCC	0	62*	1	-1	1
Cc1cc(N2CCN(C(=O)Oc3ccc(C(F)(F)F)cc3)CC2)c2ccccc2n1	.	.	0	.	-3
O=[N+]([O-])c1ccccc1OC/C(=N\O)c1ccccc1	15	2	-8	-1	-2
COc1cccc(/C=C2\SC(=S)N(CCC(=O)NCCc3ccc(O)cc3)C2=O)c1	-9	80*	-4	0	2
C/C(=N\OC(=O)c1cccc(C(F)(F)F)c1)c1sc(-c2ccccc2)nc1C	14	52*	-2	-1	1
CCCCN(C)C(=O)CN1C(=O)C2CCCCN2C(=O)c2ccccc21 (stereo not given)	.	.	-1	.	5
